Tests used:
[1] = Cytotoxicity against human HL60 cells assessed as cell growth inhibition at 50 uM after 48 hrs by MTT assay; assay type: functional; settings: HL-60, 48 h, read-out: GI
Summary of the method: (§1)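 HL-60 suspension cells, 1.5 × 10^4 per well, grown at 37 °C in 5% CO2 with 10% FCS. Treated 48 h with compound in DMSO (vehicle <0.2% v/v). MTT added 3 h before the end. Formazan dissolved in DMSO and read at 570 nm (reference 620 nm). % growth inhibition computed against untreated cells; IC50 taken from the concentration series.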

[2] = Cytotoxicity against human HL60 cells assessed as cell growth inhibition at 30 uM after 48 hrs by MTT assay; assay type: functional; settings: HL-60, 48 h, read-out: GI; summary of the method: as §1
[3] = Cytotoxicity against human MIAPaCa2 cells assessed as cell growth inhibition at 30 uM after 48 hrs by MTT assay; assay type: functional; settings: MIA PaCa-2, 48 h, read-out: GI
Summary of the method: (§2)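 Adherent lines at 70–75% confluence, grown at 37 °C in 5% CO2 with 10% FCS. Exposed 48 h to compound in DMSO (vehicle <0.2% v/v). MTT dye added 3 h before termination; formazan dissolved in DMSO, OD 570 nm with 620 nm reference. Growth inhibition expressed as % of untreated; IC50 taken from the dose series.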

[4] = Cytotoxicity against human MIAPaCa2 cells assessed as cell growth inhibition at 50 uM after 48 hrs by MTT assay; assay type: functional; settings: MIA PaCa-2, 48 h, read-out: GI; summary of the method: as §2
[5] = Cytotoxicity against human PC3 cells assessed as cell growth inhibition at 30 uM after 48 hrs by MTT assay; assay type: functional; settings: PC-3, 48 h, read-out: GI; summary of the method: as §2
[6] = Cytotoxicity against human PC3 cells assessed as cell growth inhibition at 50 uM after 48 hrs by MTT assay; assay type: functional; settings: PC-3, 48 h, read-out: GI; summary of the method: as §2
[7] = Cytotoxicity against human HepG2 cells assessed as cell growth inhibition at 30 uM after 48 hrs by MTT assay; assay type: functional; settings: HepG2, 48 h, read-out: GI; summary of the method: as §2
[8] = Cytotoxicity against human HepG2 cells assessed as cell growth inhibition at 50 uM after 48 hrs by MTT assay; assay type: functional; settings: HepG2, 48 h, read-out: GI; summary of the method: as §2
[9] = Cytotoxicity against human LS180 cells assessed as cell growth inhibition at 30 uM after 48 hrs by MTT assay; assay type: functional; settings: LS180, 48 h, read-out: GI; summary of the method: as §2
[10] = Cytotoxicity against human LS180 cells assessed as cell growth inhibition at 50 uM after 48 hrs by MTT assay; assay type: functional; settings: LS180, 48 h, read-out: GI; summary of the method: as §2
[11] = Lipophilicity, log P of the compound; assay type: physicochemical; settings: octanol/water
[12] = Aqueous solubility of the compound at pH 7; assay type: physicochemical

C[C@H]1[C@@H](OCCOc2ccc(/C=C/C(=O)c3ccccc3Cl)cc2)O[C@@H]2O[C@@]3(C)CC[C@H]4[C@H](C)CC[C@@H]1[C@@]24OO3
inhibition of growth at 50 µM [1]: 92.9% | inhibition of growth at 30 µM [2]: 91.8% | inhibition of growth at 30 µM [3]: 55.1% | inhibition of growth at 50 µM [4]: 61.1% | inhibition of growth at 30 µM [5]: 52.4% | inhibition of growth at 50 µM [6]: 56.1% | inhibition of growth at 30 µM [7]: 23.8% | inhibition of growth at 50 µM [8]: 25.2% | inhibition of growth at 30 µM [9]: 56.7% | inhibition of growth at 50 µM [10]: 57.5% | logP [11]: 5.34 to 7.45 | solubility [12]: < 10 µg/mL

C[C@H]1[C@@H](OCCOc2ccc(-c3cc(=O)c4ccc(OCCO[C@H]5O[C@H]6O[C@@]7(C)CC[C@H]8[C@H](C)CC[C@@H]([C@H]5C)[C@@]68OO7)cc4o3)cc2)O[C@H]2O[C@@]3(C)CC[C@H]4[C@H](C)CC[C@@H]1[C@@]24OO3
inhibition of growth at 50 µM [1]: 73.8% | inhibition of growth at 30 µM [2]: 71.8% | inhibition of growth at 30 µM [3]: 32.7% | inhibition of growth at 50 µM [4]: 41.8% | inhibition of growth at 30 µM [5]: 40.6% | inhibition of growth at 50 µM [6]: 41.3% | inhibition of growth at 30 µM [7]: 30.1 to 87.4% | inhibition of growth at 50 µM [8]: 37.7% | inhibition of growth at 30 µM [9]: 30.5% | inhibition of growth at 50 µM [10]: 39.7% | logP [11]: 5.34 to 7.45 | solubility [12]: < 10 µg/mL

C[C@H]1[C@@H](OCCOc2ccc(/C=C/C(=O)c3ccc(Cl)s3)cc2)O[C@@H]2O[C@@]3(C)CC[C@H]4[C@H](C)CC[C@@H]1[C@@]24OO3
inhibition of growth at 50 µM [1]: 92.1% | inhibition of growth at 30 µM [2]: 91.9% | inhibition of growth at 30 µM [3]: 53.2% | inhibition of growth at 50 µM [4]: 59.7% | inhibition of growth at 30 µM [5]: 37.4% | inhibition of growth at 50 µM [6]: 39.9% | inhibition of growth at 30 µM [7]: 21.1% | inhibition of growth at 50 µM [8]: 25.2% | inhibition of growth at 30 µM [9]: 39.5% | inhibition of growth at 50 µM [10]: 41.6% | logP [11]: 5.34 to 7.45 | solubility [12]: < 10 µg/mL

C[C@H]1[C@@H](OCCOc2cccc(C(=O)/C=C/c3cn(CCO[C@H]4O[C@@H]5O[C@@]6(C)CC[C@H]7[C@H](C)CC[C@@H]([C@H]4C)[C@@]57OO6)c4ccccc34)c2)O[C@@H]2O[C@@]3(C)CC[C@H]4[C@H](C)CC[C@@H]1[C@@]24OO3
inhibition of growth at 50 µM [1]: 83.2% | inhibition of growth at 30 µM [2]: 81.5% | inhibition of growth at 30 µM [3]: 47.1% | inhibition of growth at 50 µM [4]: 49.4% | inhibition of growth at 30 µM [5]: 46.3% | inhibition of growth at 50 µM [6]: 48.7% | inhibition of growth at 30 µM [7]: 25.4% | inhibition of growth at 50 µM [8]: 28.7% | inhibition of growth at 30 µM [9]: 36.2% | inhibition of growth at 50 µM [10]: 37.8% | logP [11]: 5.34 to 7.45 | solubility [12]: < 10 µg/mL

C[C@H]1[C@@H](OCCOc2ccc(C(=O)/C=C/c3c[nH]c4ccccc34)cc2)O[C@@H]2O[C@@]3(C)CC[C@H]4[C@H](C)CC[C@@H]1[C@@]24OO3
inhibition of growth at 50 µM [1]: 91.8% | inhibition of growth at 30 µM [2]: 89.1% | inhibition of growth at 30 µM [3]: 49.1% | inhibition of growth at 50 µM [4]: 49.4% | inhibition of growth at 30 µM [5]: 38.6% | inhibition of growth at 50 µM [6]: 39.6% | inhibition of growth at 30 µM [7]: 21.2% | inhibition of growth at 50 µM [8]: 25.9% | inhibition of growth at 30 µM [9]: 41.9% | inhibition of growth at 50 µM [10]: 44.1% | logP [11]: 5.34 to 7.45 | solubility [12]: < 10 µg/mL

C[C@@H]1CC[C@H]2[C@@H](C)C(=O)O[C@@H]3O[C@@]4(C)CC[C@@H]1[C@]32OO4 [ARTEMISININ]
inhibition of growth at 50 µM [1]: 19.8% | inhibition of growth at 30 µM [2]: 14.4% | inhibition of growth at 30 µM [3]: 13% | inhibition of growth at 50 µM [4]: 18% | inhibition of growth at 30 µM [5]: 16% | inhibition of growth at 50 µM [6]: 17.6% | inhibition of growth at 30 µM [7]: 10.5% | inhibition of growth at 50 µM [8]: 14.4% | inhibition of growth at 30 µM [9]: 13.4% | inhibition of growth at 50 µM [10]: 18.5%

COc1ccc(C(=O)/C=C/c2ccc(OCCO[C@H]3O[C@@H]4O[C@@]5(C)CC[C@H]6[C@H](C)CC[C@@H]([C@H]3C)[C@@]46OO5)cc2)cc1Cl
inhibition of growth at 50 µM [1]: 93.8% | inhibition of growth at 30 µM [2]: 93.4% | inhibition of growth at 30 µM [3]: 51.1% | inhibition of growth at 50 µM [4]: 52.2% | inhibition of growth at 30 µM [5]: 40.3% | inhibition of growth at 50 µM [6]: 42.7% | inhibition of growth at 30 µM [7]: 26.7% | inhibition of growth at 50 µM [8]: 32.3% | inhibition of growth at 30 µM [9]: 41.6% | inhibition of growth at 50 µM [10]: 45.4% | logP [11]: 5.34 to 7.45 | solubility [12]: < 10 µg/mL

Source: ChEMBL document CHEMBL3865799, “Synthesis of a series of novel dihydroartemisinin monomers and dimers containing chalcone as a linker and their anticancer activity” (Eur J Med Chem, 2016)
